Data from ChEMBL document CHEMBL2440094, “Thiazolidinone-peptide hybrids as dengue virus protease inhibitors with antiviral activity in cell culture” (J Med Chem, 2013).
Calls of active or inactive are those of the source. The rule behind the calls is not given here. Square brackets hold non-standard residues; d marks the D form. Peptide text beside a SMILES is read from it. * marks the point of attachment. Nle = CCCC[C@H](N)C(=O)O; Bz = O=C(c1ccccc1)*

Tests used:
[1] = Inhibition of Dengue virus NS2B-NS3 protease expressed in Escherichia coli BL 21 (DE3) using Abz-Nle-Lys-Arg-Arg-Ser-3-(NO2)Tyr as substrate after 15 mins
[2] = Inhibition of Dengue virus NS2B-NS3 protease expressed in Escherichia coli BL 21 (DE3) using Abz-Nle-Lys-Arg-Arg-Ser-3-(NO2)Tyr as substrate assessed as enzyme-substrate-inhibitor complex by Cornish-Bowden plot analysis
Method in brief: (§1)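 DEN2 NS2B–NS3 FRET assay run at inhibitor 0–6 μM (prior-series compounds 5–50 μM) and substrate 50, 100, 150 and 200 μM, in triplicate, with inner-filter correction. Ki from Dixon plots (1/v vs [I]) and Ki′ from Cornish-Bowden plots (S/v vs [I]). Inhibition mode assigned from these plots.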

[3] = Inhibition of Dengue virus NS2B-NS3 protease expressed in Escherichia coli BL 21 (DE3) using Abz-Nle-Lys-Arg-Arg-Ser-3-(NO2)Tyr as substrate assessed as enzyme-inhibitor complex by Cornish-Bowden plot analysis; details: in the assay text read “Dixon plot” for “Cornish-Bowden plot”; method in brief: as §1
[4] = system: Dengue virus; test: Competitive inhibition of Dengue virus NS2B-NS3 protease expressed in Escherichia coli BL 21 (DE3) using Abz-Nle-Lys-Arg-Arg-Ser-3-(NO2)Tyr as substrate by Cornish-Bowden plot analysis; method in brief: as §1
[5] = system: West Nile virus; test: Inhibition of West Nile virus NS2B-NS3 protease expressed in Escherichia coli BL 21 (DE3) using Abz-Gly-Leu-Lys-Arg-Gly-Gly-3-(NO2)Tyr as substrate at 50 uM after 15 mins
[6] = system: Dengue virus; test: Inhibition of Dengue virus NS2B-NS3 protease expressed in Escherichia coli BL 21 (DE3) using Abz-Nle-Lys-Arg-Arg-Ser-3-(NO2)Tyr as substrate at 50 uM after 15 mins
[7] = target: Prothrombin (Homo sapiens) (UniProt P00734); test: Inhibition of thrombin (unknown origin) using Boc-Val-Pro-Arg-AMC as substrate at 25 uM after 10 mins by continuous fluorimetric assay
Method in brief: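 Thrombin (10 nM) preincubated 15 min with inhibitor (25 μM final) in 50 mM Tris-HCl pH 7.5, 150 mM NaCl, 0.05% Tween 20. Boc-Val-Pro-Arg-AMC then added to 50 μM (Km 16 μM). Fluorescence (ex 355 nm, em 460 nm) followed for 10 min as slope. Triplicate; percent inhibition versus no-inhibitor control.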

[8] = system: Huh-7; test: Cytotoxicity against human HuH7 cells at <50 uM after 48 hrs by firefly reporter assay; type: cell-based; details: huh-7, 48 h
Method in brief: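 Uninfected Huh-7 cells stably expressing firefly luciferase, seeded 5000/well and incubated overnight at 37 °C. Compound added at 1.56–50 μM, plus 100, 200 and 400 μM, then incubated as for infected cells (further 48 h after the 4 h point). Firefly luminescence read with 70 μM luciferin and 2 mM ATP. Mean of three wells as percent of DMSO control.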

[9] = system: dengue virus type 2; test: Antiviral activity against Dengue virus 2 infected in human Huh-7 cells assessed as inhibition of viral replication after 48 hrs by luciferase reporter gene assay; type: functional, organism-based; details: Huh-7, 48 h
Method in brief: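 Huh-7 cells seeded 5000/well, incubated overnight at 37 °C, then given compound (1.56–50 μM final, 2-fold series in DMEM with 10% FCS). Dengue 2 renilla luciferase reporter virus (MOI 10) added 4 h later. After 48 h at 37 °C, cells lysed and renilla luminescence read with coelenterazine. At least four wells per concentration, expressed relative to DMSO control. EC50 by nonlinear regression.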

[10] = Permeability of the compound by PAMPA; type: ADME; details: read-out: permeability
Method in brief: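 PAMPA with precoated trilayer lipid/oil/lipid membranes, donor wells holding 200 μM compound in PBS pH 7.4 (2% DMSO final), in triplicate. Incubated 5 h at room temperature. Donor and acceptor concentrations determined by UV plate reader or HPLC-UV against calibration curves. Pe and mass retention R calculated.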

[11] = system: Dengue virus; test: Mixed type inhibition of Dengue virus NS2B-NS3 protease expressed in Escherichia coli BL 21 (DE3) using Abz-Nle-Lys-Arg-Arg-Ser-3-(NO2)Tyr as substrate by Cornish-Bowden plot analysis; method in brief: as §1
[12] = system: dengue virus type 2; test: Antiviral activity against Dengue virus 2 infected in human Huh-7 cells assessed as inhibition of virus-induced plaque formation at 50 uM after 48; type: functional, organism-based
Method in brief: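 Huh-7 cells seeded in 12-well plates and pretreated with compound (50 μM) for 4 h. Infected for 1 h with dengue reporter virus (MOI 5) in the presence of compound, then medium replaced with compound-containing DMEM. Supernatant harvested at 48 h and filtered. Titer determined by plaque assay on Vero cells. Mean ± SD of three independent experiments.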

## CCCC[C@H](NC(=O)[C@H](CCCCN)NC(=O)[C@H](CCCNC(=N)N)NC(=O)c1ccc(/C=C2\SC(=O)N(Cc3ccc(OC)cc3)C2=O)cc1)C(N)=O
[1]
  IC50: 3.3 µM
[2]
  Ki: > 10 µM
[3]
  Ki: 2.2 µM
[4]
  inhibition: Active
[5]
  inhibition: 47.2%
[6]
  inhibition: 97%
[7]
  inhibition: 12.3%

## CCCC[C@H](NC(=O)[C@H](CCCCN)NC(=O)[C@H](CCCNC(=N)N)NC(=O)c1ccc(/C=C2\SC(=S)N(C)C2=O)cc1)C(N)=O
[8]
  Activity: Non-toxic
[5]
  inhibition: 35%
[6]
  inhibition: 89%
[7]
  inhibition: 14.8%
[9]
  EC50: > 50 µM

## CCCC[C@H](NC(=O)[C@H](CCCCN)NC(=O)[C@H](CCCNC(=N)N)NC(=O)c1ccc(/C=C2\SC(=O)N(C3CCCCC3)C2=O)cc1)C(N)=O
[1]
  IC50: 3.4 µM
[2]
  Ki: > 10 µM
[3]
  Ki: 2.3 µM
[4]
  inhibition: Active
[5]
  inhibition: 51.1%
[10]
  Papp: 1.69 ×10⁻⁶ cm/s
[6]
  inhibition: 98.4%
[7]
  inhibition: 9.1%

## CCCC[C@H](NC(=O)[C@H](CCCCN)NC(=O)[C@H](CCCNC(=N)N)NC(=O)c1ccc(/C=C2\SC(=O)N(Cc3ccc(Cl)cc3)C2=O)cc1)C(N)=O
[1]
  IC50: 3.2 µM
[11]
  inhibition: Active
[8]
  Activity: Non-toxic
[2]
  Ki: 5.4 µM
[3]
  Ki: 2.2 µM
[12]
  inhibition: inactive
[5]
  inhibition: 88.2%
[10]
  Papp: 1.11 ×10⁻⁶ cm/s
[6]
  inhibition: 99.4%
[7]
  inhibition: 18%
[9]
  EC50: 41.1 µM

## CCCC[C@H](NC(=O)[C@H](CCCCN)NC(=O)[C@H](CCCNC(=N)N)NC(=O)c1ccc(/C=C2\SC(=O)N(Cc3ccc(C)cc3)C2=O)cc1)C(N)=O
[1]
  IC50: 4.8 µM
[2]
  Ki: > 10 µM
[3]
  Ki: 3.1 µM
[4]
  inhibition: Active
[5]
  inhibition: 66.7%
[6]
  inhibition: 97.6%
[7]
  inhibition: 9.3%

## CCCC[C@H](NC(=O)[C@H](CCCCN)NC(=O)[C@H](CCCNC(=N)N)NC(=O)c1ccc(/C=C2\SC(=O)NC2=O)cc1)C(N)=O
[8]
  Activity: Non-toxic
[5]
  inhibition: 27%
[6]
  inhibition: 84.4%
[7]
  inhibition: 14.5%
[9]
  EC50: > 50 µM

## CCCC[C@H](NC(=O)[C@H](CCCCN)NC(=O)[C@H](CCCNC(=N)N)NC(=O)c1ccccc1)C(N)=O (Bz-Arg-Lys-[Nle]-NH2)
[1]
  IC50: 13.3 µM
[8]
  Activity: Non-toxic
[2]
  Ki: > 50 µM
[3]
  Ki: 11.2 µM
[4]
  inhibition: Active
[5]
  inhibition: 7.7%
[6]
  inhibition: 68.1%
[7]
  inhibition: 5.5%

## CCCC[C@H](NC(=O)[C@H](CCCCN)NC(=O)[C@H](CCCNC(=N)N)NC(=O)c1ccc(/C=C2\SC(=S)N(C3CCCC3)C2=O)cc1)C(N)=O
[1]
  IC50: 6.1 µM
[2]
  Ki: > 10 µM
[3]
  Ki: 3.6 µM
[4]
  inhibition: Active
[5]
  inhibition: 97.7%
[10]
  Papp: 2.31 ×10⁻⁶ cm/s
[6]
  inhibition: 99.8%
[7]
  inhibition: inactive
[9]
  EC50: 30.3 µM

## CCCC[C@H](NC(=O)[C@H](CCCCN)NC(=O)[C@H](CCCNC(=N)N)NC(=O)c1ccc(/C=C2\SC(=O)N(CCCC)C2=O)cc1)C(N)=O
[1]
  IC50: 3.5 µM
[2]
  Ki: > 10 µM
[3]
  Ki: 3.4 µM
[4]
  inhibition: Active
[5]
  inhibition: 52.4%
[10]
  Papp: 1.18 ×10⁻⁶ cm/s
[6]
  inhibition: 100%
[7]
  inhibition: 18.4%
[9]
  EC50: > 50 µM

## CCCC[C@H](NC(=O)[C@H](CCCCN)NC(=O)[C@H](CCCNC(=N)N)NC(=O)/C=C1\SC(=S)N(Cc2ccc(OC)cc2)C1=O)C(N)=O
[8]
  Activity: Non-toxic
[5]
  inhibition: 15.3%
[6]
  inhibition: 40.9%
[7]
  inhibition: 24.7%
[9]
  EC50: 26 µM

## CCCC[C@H](NC(=O)[C@H](CCCCN)NC(=O)[C@H](CCCNC(=N)N)NC(=O)c1ccc(/C=C(\C#N)C(=O)NC2CC2)cc1)C(N)=O
[1]
  IC50: 5.3 µM
[8]
  Activity: Non-toxic
[2]
  Ki: > 50 µM
[3]
  Ki: 4 µM
[4]
  inhibition: Active
[12]
  inhibition: inactive
[5]
  inhibition: 28%
[10]
  Papp: 1.11 ×10⁻⁶ cm/s
[6]
  inhibition: 88.5%
[7]
  inhibition: 13.4%

## CCCC[C@H](NC(=O)[C@H](CCCCN)NC(=O)[C@H](CCCNC(=N)N)NC(=O)/C=C/c1ccccc1)C(N)=O
[1]
  IC50: 10.5 µM
[8]
  Activity: Non-toxic
[2]
  Ki: > 50 µM
[3]
  Ki: 6.9 µM
[4]
  inhibition: Active
[5]
  inhibition: 13.8%
[10]
  Papp: 1.26 ×10⁻⁶ cm/s
[6]
  inhibition: 82.9%
[7]
  inhibition: inactive

## CCCC[C@H](NC(=O)[C@H](CCCCN)NC(=O)[C@H](CCCNC(=N)N)NC(=O)c1cccs1)C(N)=O
[1]
  IC50: 14.1 µM
[8]
  Activity: Non-toxic
[2]
  Ki: > 50 µM
[3]
  Ki: 14.5 µM
[4]
  inhibition: Active
[12]
  inhibition: inactive
[5]
  inhibition: 14.7%
[6]
  inhibition: 71.1%
[7]
  inhibition: inactive

## CCCC[C@H](NC(=O)[C@H](CCCCN)NC(=O)[C@H](CCCNC(=N)N)NC(=O)c1ccc(/C=C2\SC(=O)N(CCOC(C)=O)C2=O)cc1)C(N)=O
[1]
  IC50: 4.8 µM
[2]
  Ki: > 10 µM
[3]
  Ki: 3.6 µM
[4]
  inhibition: Active
[5]
  inhibition: 41.4%
[6]
  inhibition: 97.6%
[7]
  inhibition: 16.8%

## CCCC[C@H](NC(=O)[C@H](CCCN)NC(=O)[C@H](CCCNC(=N)N)NC(=O)c1ccc(/C=C2\SC(=O)N(Cc3ccccc3)C2=O)cc1)C(N)=O
[8]
  Activity: Non-toxic
[12]
  inhibition: inactive
[5]
  inhibition: 45%
[6]
  inhibition: 74.5%
[7]
  inhibition: 14.3%
[9]
  EC50: 26.8 µM

## C=CCN1C(=O)/C(=C/c2ccc(C(=O)N[C@@H](CCCNC(=N)N)C(=O)N[C@@H](CCCCN)C(=O)N[C@@H](CCCC)C(N)=O)cc2)SC1=S
[8]
  Activity: Non-toxic
[5]
  inhibition: 54.6%
[10]
  Papp: 0.42 ×10⁻⁶ cm/s
[6]
  inhibition: 96%
[7]
  inhibition: inactive
[9]
  EC50: 31.3 µM

## CCCC[C@H](NC(=O)[C@H](CCCCN)NC(=O)[C@H](CCCNC(=N)N)NC(=O)c1ccc(/C=C2\SC(=O)N(C3CCCC3)C2=O)cc1)C(N)=O
[1]
  IC50: 2.5 µM
[11]
  inhibition: Active
[2]
  Ki: 7.9 µM
[3]
  Ki: 1.8 µM
[5]
  inhibition: 51.8%
[10]
  Papp: 0.44 ×10⁻⁶ cm/s
[6]
  inhibition: 98.2%
[7]
  inhibition: 16%
[9]
  EC50: 44.9 µM

## CCCC[C@H](NC(=O)[C@H](CCCCN)NC(=O)[C@H](CCCNC(=N)N)NC(=O)c1ccc(/C=C2\SC(=S)N(CCCC)C2=O)cc1)C(N)=O
[1]
  IC50: 6.2 µM
[2]
  Ki: > 10 µM
[3]
  Ki: 4.7 µM
[4]
  inhibition: Active
[5]
  inhibition: 64.7%
[10]
  Papp: 1.61 ×10⁻⁶ cm/s
[6]
  inhibition: 97.3%
[7]
  inhibition: 11.3%
[9]
  EC50: 35.5 µM

## CCCC[C@H](NC(=O)[C@H](CCCCN)NC(=O)[C@H](CCCNC(=N)N)NC(=O)c1ccc(/C=C/C(N)=O)cc1)C(N)=O
[1]
  IC50: 6.4 µM
[8]
  Activity: Non-toxic
[2]
  Ki: > 50 µM
[3]
  Ki: 8.2 µM
[4]
  inhibition: Active
[5]
  inhibition: 15.6%
[6]
  inhibition: 84.6%
[7]
  inhibition: inactive

## CCCC[C@H](NC(=O)[C@H](CCCCN)NC(=O)[C@H](CCCNC(=N)N)NC(=O)c1ccc(/C=C2\SC(=O)N(Cc3ccc(F)cc3)C2=O)cc1)C(N)=O
[1]
  IC50: 2.9 µM
[11]
  inhibition: Active
[2]
  Ki: 5.2 µM
[3]
  Ki: 1.5 µM
[5]
  inhibition: 63.7%
[10]
  Papp: 0.43 ×10⁻⁶ cm/s
[6]
  inhibition: 99.4%
[7]
  inhibition: 20.3%
